The source made the active and inactive calls. No cut-off for these calls is given here.
Columns and labels:
Homo sapiens [1] = species: Homo sapiens; experiment: Selectivity ratio of Ki for recombinant human PKC-epsilon to Ki for recombinant RasGRP1 C1 domain (unknown origin)
[2] = target: T1, Ras guanyl-releasing protein 3 (Homo sapiens, UniProt Q8IV61); experiment: Displacement of [3H]PDBu from recombinant human GFP-tagged RasGRP3 expressed in Escherichia coli BL21 after 5 mins by scintillation counting analysis in presence of phosphatidylserine
T1 sequence (Q8IV61 whole entry): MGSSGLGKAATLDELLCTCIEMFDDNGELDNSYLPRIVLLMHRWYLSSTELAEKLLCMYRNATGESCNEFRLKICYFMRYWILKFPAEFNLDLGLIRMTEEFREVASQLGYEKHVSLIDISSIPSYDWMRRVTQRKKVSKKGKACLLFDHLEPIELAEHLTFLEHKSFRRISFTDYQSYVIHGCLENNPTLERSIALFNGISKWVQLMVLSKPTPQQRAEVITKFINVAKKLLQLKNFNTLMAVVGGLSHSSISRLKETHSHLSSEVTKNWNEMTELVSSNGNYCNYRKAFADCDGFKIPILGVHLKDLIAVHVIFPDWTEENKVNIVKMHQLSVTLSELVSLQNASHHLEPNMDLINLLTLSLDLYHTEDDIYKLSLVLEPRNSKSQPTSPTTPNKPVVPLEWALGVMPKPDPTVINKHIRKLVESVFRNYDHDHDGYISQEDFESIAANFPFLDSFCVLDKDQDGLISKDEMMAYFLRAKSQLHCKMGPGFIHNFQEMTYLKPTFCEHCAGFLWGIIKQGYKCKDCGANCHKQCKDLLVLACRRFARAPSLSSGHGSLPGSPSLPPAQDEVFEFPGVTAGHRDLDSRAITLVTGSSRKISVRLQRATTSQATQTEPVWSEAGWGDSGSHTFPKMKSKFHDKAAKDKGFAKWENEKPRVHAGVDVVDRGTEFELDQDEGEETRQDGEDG
How it was run: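 Competition for [3H]PDBu binding to RasGRP3 with 100 μg/ml phosphatidylserine present, run at 18°C to optimize stability. Values are mean ± SEM of triplicate independent experiments.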

Homo sapiens [3] = species: Homo sapiens; experiment: Selectivity ratio of Ki for recombinant human PKC-alpha to Ki for recombinant human GFP-tagged RasGRP3
[4] = target: Protein kinase C delta type (Homo sapiens) (UniProt Q05655); experiment: Activation of PKC-delta in human Ramos cells assessed as protein phosphorylation at S299 at 10000 nM after 30 mins by Western blot analysis; type: cell-based
How it was run: (§1)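 Ramos cells in RPMI-1640 with 10% FBS and 1% L-glutamine, plated at 300,000 cells/ml, were exposed after 24 h to 0.01, 0.1, 1 and 10 μM compound for 30 min. Lysates were made in PBS with 0.5% Triton X-100 and sonicated. 7.5 μg protein was run on 10% Tris-glycine gels, blotted to nitrocellulose, probed overnight with phospho-specific primary antibodies and detected by ECL.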

Homo sapiens [5] = species: Homo sapiens; experiment: Selectivity ratio of Ki for recombinant human PKC-epsilon to Ki for recombinant human GFP-tagged RasGRP3
[6] = target: Protein kinase C delta type (Homo sapiens) (UniProt Q05655); experiment: Binding affinity to recombinant human GFP-tagged PKC-delta expressed in human LNCAP cells assessed as induction of protein translocation from plasma membrane to internal membrane at 10000 nM after 2 to 10 mins by confocal microscopic analysis; type: cell-based
How it was run: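 LNCaP cells were transiently transfected with human GFP-PKCδ or GFP-RasGRP3 and imaged 24 h later by live confocal microscopy (488 nm excitation) every 30 s for 30 min after 10 μM ligand. Distribution was assessed from representative images. n = 3–6.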

[7] = target: T2, Ras guanyl-releasing protein 3 (Homo sapiens) (UniProt Q8IV61); experiment: Activation of RasGRP3 in human Ramos cells assessed as ERK1/2 phosphorylation at 10000 nM after 30 mins by Western blot analysis; type: cell-based; how it was run: as §1
T2 sequence (whole entry): T1 sequence (Q8IV61 whole entry)

[8] = target: T3, Protein kinase C alpha type (Homo sapiens, UniProt P17252); experiment: Binding affinity to recombinant human GFP-tagged PKC-alpha expressed in CHOK1 cells assessed as induction of protein translocation from plasma membrane to internal membrane at 10000 nM after 5 to 15 mins by confocal microscopic analysis; type: cell-based; details: CHO-K1
How it was run: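 CHO-K1 cells were transiently transfected with human GFP-PKCα and imaged live by confocal microscopy 24 h later (488 nm excitation, 500–530 nm emission) every 30 s for 30 min after 10 μM ligand. Membrane/cytoplasm intensity ratio from 4 μm2 regions was normalized to time 0. n = 3–6.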

[9] = target: T2, Ras guanyl-releasing protein 3 (Homo sapiens); experiment: Activation of RasGRP3 (unknown origin) overexpressed in HEK293 cells assessed as ERK1/2 phosphorylation at 0.1 to 30 uM after 30 mins by Western blot analysis; type: cell-based
[10] = target: T3, Protein kinase C alpha type; experiment: Displacement of [3H]PDBu from recombinant human PKC-alpha after 5 mins by scintillation counting analysis in presence of phosphatidylserine
How it was run: (§2)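 [3H]PDBu binding competition with 100 μg/ml phosphatidylserine present; PKCα and RasGRP1-C1 assayed at 37°C for stability. Values are mean ± SEM of triplicate independent experiments.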

[11] = target: T2, Ras guanyl-releasing protein 3 (Homo sapiens); experiment: Activation of RasGRP3 (unknown origin) overexpressed in HEK293 cells assessed as protein phosphorylation at T133 at 0.1 to 30 uM after 30 mins by Western blot analysis; type: cell-based
[12] = target: Protein kinase C delta type (Homo sapiens) (UniProt Q05655); experiment: Activation of PKC-delta in HEK293 cells assessed as protein phosphorylation at S299 at 0.1 to 30 uM after 30 mins by Western blot analysis; type: cell-based
[13] = target: T4, Protein kinase C epsilon type (Homo sapiens, UniProt Q02156); experiment: Displacement of [3H]PDBu from recombinant human PKC-epsilon after 5 mins by scintillation counting analysis in presence of phosphatidylserine; how it was run: as §2
T4 sequence (Q02156 whole entry): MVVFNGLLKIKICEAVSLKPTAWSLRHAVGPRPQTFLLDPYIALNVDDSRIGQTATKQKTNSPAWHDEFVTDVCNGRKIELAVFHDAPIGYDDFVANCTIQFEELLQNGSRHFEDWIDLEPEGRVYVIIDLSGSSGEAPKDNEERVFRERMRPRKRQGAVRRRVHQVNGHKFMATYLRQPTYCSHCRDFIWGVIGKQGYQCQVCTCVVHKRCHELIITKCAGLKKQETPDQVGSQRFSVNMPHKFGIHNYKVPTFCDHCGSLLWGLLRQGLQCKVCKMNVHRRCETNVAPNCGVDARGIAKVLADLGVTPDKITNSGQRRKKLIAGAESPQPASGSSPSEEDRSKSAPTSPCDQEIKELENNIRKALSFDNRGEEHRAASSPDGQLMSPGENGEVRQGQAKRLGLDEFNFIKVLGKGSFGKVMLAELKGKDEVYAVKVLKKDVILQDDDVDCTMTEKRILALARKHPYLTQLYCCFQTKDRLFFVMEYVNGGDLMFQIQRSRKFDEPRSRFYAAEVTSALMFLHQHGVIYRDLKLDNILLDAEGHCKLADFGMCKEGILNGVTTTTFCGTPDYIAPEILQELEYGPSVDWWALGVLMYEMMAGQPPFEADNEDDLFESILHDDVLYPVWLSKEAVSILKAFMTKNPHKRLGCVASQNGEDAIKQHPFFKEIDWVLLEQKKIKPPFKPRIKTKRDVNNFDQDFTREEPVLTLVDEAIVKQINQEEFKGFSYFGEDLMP

Protein kinase C delta type (Homo sapiens), sequence (Q05655 whole entry, looked up): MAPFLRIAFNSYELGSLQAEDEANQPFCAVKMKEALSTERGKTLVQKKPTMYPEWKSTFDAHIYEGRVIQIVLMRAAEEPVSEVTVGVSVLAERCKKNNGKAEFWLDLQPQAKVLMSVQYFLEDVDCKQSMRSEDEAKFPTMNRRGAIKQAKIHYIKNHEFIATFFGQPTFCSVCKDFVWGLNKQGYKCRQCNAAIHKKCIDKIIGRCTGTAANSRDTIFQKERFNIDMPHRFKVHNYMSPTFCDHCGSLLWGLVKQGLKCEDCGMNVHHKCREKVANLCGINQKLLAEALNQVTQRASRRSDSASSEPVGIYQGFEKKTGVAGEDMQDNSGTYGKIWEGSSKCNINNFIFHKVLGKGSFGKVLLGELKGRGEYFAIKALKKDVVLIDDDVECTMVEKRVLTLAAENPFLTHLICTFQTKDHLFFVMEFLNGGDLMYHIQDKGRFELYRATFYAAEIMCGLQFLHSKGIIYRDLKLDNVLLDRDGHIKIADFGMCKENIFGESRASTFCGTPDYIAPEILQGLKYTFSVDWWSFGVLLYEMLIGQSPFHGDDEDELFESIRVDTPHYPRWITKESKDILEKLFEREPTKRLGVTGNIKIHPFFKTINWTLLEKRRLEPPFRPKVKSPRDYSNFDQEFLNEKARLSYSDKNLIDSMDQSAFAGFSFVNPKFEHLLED

| Ratio Ki (Homo sapiens [1]) | Ki [2] | Ratio Ki (Homo sapiens [3]) | Activity [4] | Ratio Ki (Homo sapiens [5]) | Activity [6] | Activity [7] | Activity [8] | Activity [9] | Ki [10] | Activity [11] | Activity [12] | Ki [13] | Compound |
| --- | --- | --- | --- | --- | --- | --- | --- | --- | --- | --- | --- | --- | --- |
| 5.3 | 0.34 nM | 24 | Active | 6.4 | Active | Active | Active | Active | 8.25 nM | Active | Active | 2.17 nM | CCCC(CCC)C(=O)OCC1(CO)C/C(=C\c2ccc3c(ccn3C)c2)C(=O)O1 (centres undefined) |
| 9.4 | 1.63 nM | 11 | Active | 9 | Active | Active | Active | Active | 17.8 nM | Active | Active | 14.6 nM | CCCC(CCC)C(=O)OCC1(CO)C/C(=C\c2cccc3c2ccn3C)C(=O)O1 (centres undefined) |
| 84 | 0.33 nM | 49 | Active | 64 | Active | Active | Active |  | 16.2 nM | Active | Active | 21.1 nM | CCCC(CCC)C(=O)OCC1(CO)C/C(=C\c2cn(C)c3ccccc23)C(=O)O1 (centres undefined) |
| 9.3 | 1.22 nM | 6 | Active | 6.6 | Active | Active | Active | Active | 7.5 nM | Active | Active | 8.08 nM | CCCC(CCC)C(=O)OCC1(CO)C/C(=C\c2ccc3ccn(C)c3c2)C(=O)O1 (centres undefined) |
| 17 | 1.12 nM | 10 | Active | 11 | Active | Active | Active | Active | 12.9 nM | Active | Active | 11.7 nM | CCCC(CCC)C(=O)OCC1(CO)C/C(=C\c2cccc3ccn(C)c23)C(=O)O1 (centres undefined) |

— ChEMBL document CHEMBL3286272, “Synthesis, biological, and biophysical studies of DAG-indololactones designed as selective activators of RasGRP” (Bioorg Med Chem, 2014)
